Bioassay records from PubChem BioAssay.
An excerpt weighted towards active compounds, which were near 1.4% of everything screened.
Hep lipid drop – hepatic lipid droplet formation modulation | AML12 mouse hepatocytes, oleate lipid droplets, BODIPY imaging | inhibition, % at 6.5 µM | hit rate 0.4% among 240,000 | AID 1656;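 active = lipid droplet intensity inhibited by at least 50%, with more than 500 cells counted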
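material = mouse AML12 hepatocyte cell line, fixed after treatment | also added = 100 µM oleic acid challenge | doses = compound at 6.5 µM only | schedule = overnight exposure | technique = Image-based BODIPY and DAPI two-channel analysis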
HTR5A inv ag – HTR5A inverse agonism, opioid heterodimer counter-screen; P47898; HTR5A cell line, luminescence; inhibition, % at 9.3 µM; hit rate 0.083% among 340,000; in the data active = inhibition mostly above about 23%, no sharp cut-off; inactive = mostly below about 18%
Target sequence (P47898 whole entry, looked up): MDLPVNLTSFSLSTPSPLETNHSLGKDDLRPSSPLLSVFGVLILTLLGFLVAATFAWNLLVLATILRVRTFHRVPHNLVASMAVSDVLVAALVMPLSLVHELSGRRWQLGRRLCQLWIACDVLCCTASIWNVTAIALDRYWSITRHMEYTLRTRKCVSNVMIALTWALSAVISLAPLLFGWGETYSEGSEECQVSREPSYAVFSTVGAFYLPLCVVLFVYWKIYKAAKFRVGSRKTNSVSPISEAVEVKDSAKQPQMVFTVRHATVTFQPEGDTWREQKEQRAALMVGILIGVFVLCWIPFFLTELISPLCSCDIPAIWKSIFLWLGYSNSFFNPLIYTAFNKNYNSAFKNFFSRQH
OPRM1-OPRD1 ag – agonists of human mu-delta opioid receptor heterodimerization; P35372+P41143; activation, % at 9.3 µM; cells, OPRM1-OPRD1 heterodimerization, luminescence; hit rate 0.3% among 340,000; in the data active = activation above about 18%
HTR5A ag ctr – counter-screen for OPRM1-OPRD1 agonists: human HTR5A agonism; P47898; HTR5A agonist assay, luminescence, cell-based; activation, % at 9.3 µM; hit rate 0.61% among 340,000; in the data active = activation mostly above about 9.5%, no sharp cut-off; inactive = mostly below about 7.6%
MOR-DOR inv ag – mu-delta opioid heterodimer inverse agonism | P35372+P41143 | cell-based MOR-DOR heterodimer luminescence | inhibition, % at 9.3 µM | hit rate 0.21% among 340,000 | AID 504357; in the data active = inhibition above about 22%, passing the limit was not always enough
OPRM1-D1 inv cf – confirmation of human OPRM1-OPRD1 heterodimerization inverse agonists. AID 504900. cells expressing OPRM1/OPRD1 heterodimer, luminescence. inhibition, % at 9.3 µM. hit rate 20% among 580. shares compounds with MOR-DOR inv ag; in the data active = inhibition above about 32%
HTR5A inv ctr2 – HTR5A inverse agonism, opioid heterodimer counter-screen. inhibition, % at 9.3 µM. HTR5A-expressing cells, luminescence. shares compounds with MOR-DOR inv ag. 580 tested, under 10 active; call rule not given here
A number is an active result; 0 = inactive; - = not tested or not shown.

SMILES	Hep lipid drop	HTR5A inv ag	OPRM1-OPRD1 ag	HTR5A ag ctr	MOR-DOR inv ag	OPRM1-D1 inv cf	HTR5A inv ctr2
O=C(NNC(=S)NCC1CCCO1)c1cc(Br)ccc1Cl (stereo not given)	0	0	0	0	32.9	0	0
Cc1ccc2sc(=O)[nH]c2c1	0	0	0	0	0	-	-
CC(=O)c1ccc(NC(=O)CCC(=O)OCC(=O)c2cccc([N+](=O)[O-])c2)cc1	0	0	0	0	60.9	50.6	0
CS(=O)(=O)Nc1cccc(C(=O)CC2(O)C(=O)Nc3ccccc32)c1 (stereo not given)	-	0	0	0	0	-	-
O=C(C[n+]1ccc(-c2ccccc2)cc1)Nc1ccc([N+](=O)[O-])cc1	0	0	0	0	0	-	-
O=C(COC(=O)CSc1ccc(F)cc1)NCc1ccco1	-	0	0	0	0	-	-
CN(C)S(=O)(=O)c1ccc(/C(O)=C2/C(=O)C(=O)N(Cc3cccnc3)C2c2cccs2)cc1 (stereo not given)	0	0	0	0	39.5	0	0
Cn1c(/C=C/c2cccc([N+](=O)[O-])c2)c([N+](=O)[O-])c(=O)n(C)c1=O	0	0	0	0	29.3	0	0
Cc1ccc(Cl)c2c1NC(=O)C2=O	-	0	0	0	85.9	74.3	0
O=C(Nc1ccncc1)C1c2ccccc2Oc2ccccc21	0	0	0	0	35.7	0	0
CCOCCCNC(=O)/C(C#N)=C/c1cc(OC)c(O)c([N+](=O)[O-])c1	0	0	0	0	29.8	0	0
O=C(CNc1ccccc1C(=O)O)c1ccccc1	0	0	0	0	70.7	0	0
Cc1ccc(Nc2nc(C)cs2)cc1	0	0	0	0	0	-	-
O=C1Nc2ccc(F)cc2C12Nc1ccccc1-c1nnc(SCc3ccccc3Cl)nc1O2 (stereo not given)	-	0	0	0	77.6	55.8	0
O=C(C(=O)c1cccnc1)c1cccnc1	0	0	0	0	35.6	0	0
Nc1ccc2c(c1)CC(=O)c1ccccc1S2	0	0	0	0	45.4	0	0
NC(=O)c1ccccc1NCC(=O)c1ccc(Cl)cc1	-	0	0	0	46.2	0	0
N#CC1(Nc2cccc(Br)c2)C(=O)Nc2ccccc21 (stereo not given)	0	0	0	0	49.6	0	0
O=C(O)c1cccc(CSc2n[nH]c(-c3ccc(Cl)cc3Cl)n2)c1	0	0	0	0	0	-	-
Cc1ccc(C(=O)COC(=O)c2ccncc2)cc1[N+](=O)[O-]	0	0	0	0	48.8	0	0
CCOC(=O)c1c(-c2ccc(C)o2)csc1NC(=O)CN1CCOCC1	0	0	0	0	0	-	-
O=C(COC(=O)c1cc(S(=O)(=O)NCc2ccccc2)ccc1O)NCc1ccccc1	0	0	0	0	0	-	-
Cc1ccc(NC(=O)CS(=O)CC(=O)Nc2ccccc2-c2ccc(C)o2)cc1 (stereo not given)	0	0	0	0	35.0	0	0
CC(C)(C)NC(=O)CN(Cc1cccs1)C(=O)CN1C(=O)C(=O)c2ccccc21	0	0	0	0	32.9	0	0
CCC(OC(=O)CN1C(=O)c2ccccc2C1=O)C(=O)NC1CCCC1 (stereo not given)	0	0	0	0	0	-	-
SMILES	Hep lipid drop	HTR5A inv ag	OPRM1-OPRD1 ag	HTR5A ag ctr	MOR-DOR inv ag	OPRM1-D1 inv cf	HTR5A inv ctr2
COCC(C)n1c(C)cc(C(=O)COC(=O)C2=NN(c3ccccc3)C(=O)CC2)c1C (stereo not given)	0	0	0	0	0	-	-
O=C(CSc1ccc(-c2ccc(Br)cc2)nn1)NC1CCCC1	0	0	0	0	0	-	-
COc1ccc(C(=S)N2CCOCC2)cc1OS(=O)(=O)c1ccccc1[N+](=O)[O-]	0	0	0	0	0	-	-
CC(C)(Oc1ccc(F)cc1)C(=O)OCC(=O)c1ccc(S(C)(=O)=O)cc1	-	0	0	0	58.4	0	0
Cc1cccc(NC(=S)NC(=O)c2ccco2)n1	0	0	0	0	21.8	0	0
O=C(COC(=O)c1cc(S(=O)(=O)NCc2ccccc2)ccc1O)c1cc2ccccc2o1	0	0	0	0	40.5	0	0
COc1ccc(C(=O)/C=C/Nc2ccc(S(N)(=O)=O)cc2)cc1OC	-	0	0	0	0	-	-
Cc1ccccc1C(=O)NNC(=O)C1CC(=O)N(Cc2ccccc2)C1 (stereo not given)	-	0	0	0	0	-	-
O=C(Nc1ccccc1C(=O)O)c1ccccc1	0	0	0	0	0	-	-
COc1ccc(-c2nn(-c3ccccc3C)cc2CNCCc2cnc[nH]2)cc1F	0	0	0	0	0	-	-
CC1(C)CN(c2ccccc2)N(C(=O)c2ccc(F)cc2)C1=O	-	0	0	0	45.7	0	0
O=C(COC(=O)C1CCN(S(=O)(=O)c2cccs2)CC1)c1cc2ccccc2o1	0	0	0	0	58.0	0	0
CN(C(=O)c1ccc(NC(=O)Cc2cccc(NC(=O)C3CCCN(C(=O)C4CC4)C3)c2)cc1)C1CC1 (stereo not given)	-	0	0	0	0	-	-
Nn1c(SCc2ccccn2)nncc1=O	0	0	0	0	0	-	-
O=C(CCc1ccccc1)NCC1(c2ccccc2)CCCC1	0	0	0	0	0	-	-
Cc1ccc(NC(=S)NNC(=O)c2nn(C)cc2Cl)cc1	-	0	0	0	29.1	0	0
CC1CCN(C(=O)CN2C(=O)C(=O)c3ccccc32)CC1	-	0	0	0	29.1	0	0
COCCCNC(=S)NNC(=O)Cn1nc(C)c(Br)c1C	0	0	0	0	0	-	-
c1ccc2c(CC3=NCCN3)cccc2c1	0	0	0	0	0	-	-
CC1=C(C)C(=O)C(N2CCOCC2)=CC1=O	0	0	0	0	46.6	0	0
CNC(=O)Nc1cc(NC(=O)NC)cc(C(F)(F)F)c1	0	0	0	0	0	-	-
CCCCC(=O)NC(=S)Nc1nnn(CCC)n1	0	0	0	0	37.2	0	0
Cc1ccc(S(=O)(=O)/N=C2\C=C(Nc3cccc(C(=O)O)c3)C(=O)c3ccccc32)c(C)c1	0	0	0	0	0	-	-
O=C(NNC(=O)C1CC1)c1cc(=O)[nH]c2ccccc12	-	0	0	0	0	-	-
Cc1cc(O)c(/C=N/Nc2ccc(Cl)cc2)c(=O)o1	-	0	0	0	46.3	0	0
SMILES	Hep lipid drop	HTR5A inv ag	OPRM1-OPRD1 ag	HTR5A ag ctr	MOR-DOR inv ag	OPRM1-D1 inv cf	HTR5A inv ctr2
CC(=NNC(=S)N1CC2CCC(CC2)C1)c1ccncn1	-	0	0	0	0	-	-
COc1ccc(S(=O)(=O)Nc2c(C)n(C)n(-c3ccccc3)c2=O)c(Cl)c1Cl	0	0	0	0	31.0	0	0
Cc1ccc(SCc2[nH]nc3c2C2(C(=O)Nc4ccc(F)cc42)C(C#N)=C(N)O3)cc1 (stereo not given)	0	0	0	0	0	-	-
CCCCC(=O)NC(=S)NNC(=O)CCc1ccccc1	0	0	0	0	39.1	0	0
O=C(Nc1ccc([N+](=O)[O-])cc1)Nc1ccc(OC(F)F)c(Cl)c1	0	0	0	0	0	-	-
O=C(Nc1ccc(C(=O)N2CCN(c3ccccc3)CC2)cc1)C1=CSCCO1	0	0	0	0	0	-	-
CCCCC(=O)Nc1nnn(CCC)n1	0	0	0	0	0	-	-
O=C1Nc2ccc(F)cc2C12Nc1ccccc1-c1nnc(SCc3ccccc3)nc1O2 (stereo not given)	-	0	0	0	79.3	70.1	0
CC(C)(C)C(=O)/C=c1\s/c(=C\c2ccc(-c3ccc([N+](=O)[O-])cc3)o2)c(=O)n1CC(=O)NC(N)=O	0	0	0	0	0	-	-
Cc1ccc(C(=O)Nc2ccccc2[N+](=O)[O-])cc1S(=O)(=O)N1CCOCC1	0	0	0	0	39.0	0	0
O=C(Cn1cc(C(F)(F)F)ccc1=O)N1CCc2ccccc21	-	0	0	0	0	-	-
